Data set [1] is described as follows: Metabolic stability in human liver microsomes assessed as half life at 10 uM incubated for 30 mins in presence of NADPH by HPLC analysis. It is filed as ADME, Microsome. In short, it runs like this:
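Compound (10 µM) was incubated at 37 °C with 0.5 mg/mL pooled HLMs and 1 mM NADPH in 0.1 M KH2PO4 pH 7.4, sampled at 0, 2, 5, 15 and 30 min. Controls without NADPH, or buffer only, ran 0 and 30 min. Parent was quantified by HPLC-fluorescence as % of the 0 min level, n = 3. t1/2 = 0.693/k, with k from regression of ln % remaining versus time.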
Background: Liver microsomes are a subcellular fraction often used to study metabolism.

Data set [2] can be described thus: Growth inhibition of multidrug-resistant human CEM/VBL100 cells incubated for 72 hrs by MTT assay. The format is functional. Conditions: CEM/VBL100, 72 h. In short, it runs like this:
(§1)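 Leukemia lines were grown in RPMI-1640; the CEM^Vbl-100 medium also contained 100 ng/mL vinblastine. Cells were seeded at 8 × 10³ per well and left 18 h at 37 °C, 5% CO2. Medium was then replaced with fresh medium holding graded compound concentrations (DMSO stocks), in triplicate, for 72 h. Viability was read by MTT, and GI50 = concentration inhibiting proliferation 50%.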
On the technique in general: Tetrazolium dyes change colour on reduction, which living cells bring about.

Data set [3] in a line: Selectivity ratio of GI50 for human PBL cells to GI50 for human DND41 cells incubated for 72 hrs by MTT assay. The method, boiled down: (§2)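 Leukemia cells (CEM, DND-41, Jurkat) were grown in RPMI-1640 at 8×10³ cells/well and left 18 h. Donor PBL were gradient-separated, held overnight in RPMI-1640/10% FBS, and non-adherent cells set at 5×10^5 cells/mL without PHA (resting). Both were exposed 72 h to graded concentrations, read by MTT. The ratio is PBL GI50 over leukemia GI50.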

A further data set deals with Tubulin (Bos taurus, UniProt Q6B856+Q862L2+Q862F3). Kind of data set: Inhibition of bovine brain tubulin polymerization preincubated for 15 mins followed by GTP addition and measured for 20 mins by turbidimetry-based spectrophotometric method. In short, it runs like this:
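Bovine brain tubulin (10 µM) was preincubated with varying compound concentrations in 0.8 M monosodium glutamate, pH 6.6, for 15 min at 30 °C, then cooled to 0 °C. GTP was added to 0.4 mM final and the mix warmed to 30 °C. Turbidity was followed at 350 nm. IC50 = concentration inhibiting extent of assembly 50% after 20 min.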

The next data set concerns MCF7. The data set can be described thus: Growth inhibition of human MCF7 cells incubated for 72 hrs by MTT assay. The format is functional. The following applies: MCF7, 72 h.
The subject of the next data set is HL-60. Kind of data set: Growth inhibition of human HL60 cells incubated for 72 hrs by MTT assay. It is filed as functional. The following applies: HL-60, 72 h. In short, it runs like this: as §1
Data set [4] can be described thus: Stability in phosphate buffer at pH 7.4 at 10 uM incubated for 30 mins by HPLC analysis. It is filed as physicochemical. The following applies: pH 7.4, 0.5 h. The method, boiled down:
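No microsomes or NADPH: compound (10 μM final) held in 0.1 M KH₂PO₄ pH 7.4 at 37 °C. Samples taken at 0 and 30 min, quenched with ice-cold acetonitrile, centrifuged, analysed by HPLC with fluorescence detection. Percent parent remaining relative to 0 min; mean ± SD, n = 3.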

Data set [5] in a line: Metabolic stability in human liver microsomes at 10 uM incubated for 30 mins in phosphate buffer at pH 7.4 by HPLC analysis. It is filed as ADME, Microsome. Conditions: pH 7.4, 0.5 h. The method, boiled down: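 Test compound (10 μM, final) incubated at 37 °C with pooled mixed-gender HLMs (0.5 mg/mL) in 0.1 M KH₂PO₄ pH 7.4 without NADPH. Sampled at 0 and 30 min, quenched with ice-cold acetonitrile, centrifuged, supernatant analysed by HPLC with fluorescence detection (ex 344/em 493 nm). Percent remaining calculated from peak area relative to 0 min; mean ± SD, n = 3.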

Data set [6] in a line: Selectivity ratio of GI50 for PHA-stimulated human PBL cells to GI50 for human Jurkat cells incubated for 72 hrs by MTT assay. The method, boiled down:
(§3)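 Leukemia cells (CEM, DND-41, Jurkat) were grown in RPMI-1640 at 8×10³ cells/well and left 18 h. Donor PBL were gradient-separated, held overnight, and non-adherent cells set at 5×10^5 cells/mL with 2.5 µg/mL PHA. Both were exposed 72 h at 37 °C to graded compound concentrations, read by MTT. The ratio is PBL GI50 over leukemia GI50.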

For the next data set, the system named is HT-29. The data set can be described thus: Growth inhibition of human HT-29 cells incubated for 72 hrs by MTT assay. It is filed as functional. Conditions: HT-29, 72 h.
The nature of data set [7]: Selectivity ratio of GI50 for PHA-stimulated human PBL cells to GI50 for human DND41 cells incubated for 72 hrs by MTT assay. In short, it runs like this: as §3
Another data set concerns the target Tubulin (Bos taurus) (UniProt Q6B856+Q862L2+Q862F3). The data set can be described thus: Inhibition of [3H]colchicine binding to bovine brain tubulin at 5 uM relative to control. In short, it runs like this:
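Bovine brain tubulin at 1 µM was incubated with 5 µM [3H]colchicine and the test compound at 5 µM. Inhibition of colchicine binding was measured relative to a control.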

A short description of data set [8]: Growth inhibition of PHA-stimulated human PBL cells incubated for 72 hrs by MTT assay. It is filed as cell-based. The following applies: PHA-stimulated PBL cells (peripheral blood lymphocytes). The method, boiled down:
(§4)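 PBL from healthy donors were isolated on a Lymphoprep gradient, held overnight in RPMI-1640 with 10% FBS, and the non-adherent cells resuspended at 5 × 10^5 cells/mL. Proliferating cultures got 2.5 µg/mL PHA; resting cultures got none. Compound was added at several concentrations for 72 h and viability read by MTT. GI50 reported as mean ± SEM of three experiments.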

Data set [9] can be described thus: Metabolic stability in human liver microsomes at 10 uM incubated for 15 mins in presence of NADPH and non-selective CYP inhibitor quercetin by HPLC analysis. The format is ADME, Microsome. Conditions: 0.25 h. The method, boiled down: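 Compound (10 µM) was incubated 0 and 15 min at 37 °C with pooled HLMs and 1 mM NADPH in 0.1 M KH2PO4 pH 7.4, with or without 100 µM quercetin. Parent remaining was measured by HPLC-fluorescence relative to 0 min; mean ± SD, n = 3.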

Another data set concerns RS4-11. Kind of data set: Growth inhibition of human RS4:11 cells incubated for 72 hrs by MTT assay. The format is functional. Conditions: RS4-11, 72 h. The method, boiled down:
as §1

A short description of data set [10]: Growth inhibition of human PBL cells incubated for 72 hrs by MTT assay. The format is cell-based. The following applies: PBL cells (peripheral blood lymphocytes). In short, it runs like this: as §4
The nature of data set [11]: Time-dependent metabolic stability in human liver microsomes at 10 uM incubated for 30 mins in presence of NADPH by HPLC analysis. It is filed as ADME, Microsome. The following applies: 0.5 h. The method, boiled down:
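Pooled mixed-gender HLMs (0.5 mg/mL) plus 1 mM NADPH in 0.1 M KH₂PO₄ pH 7.4, compound 10 μM final, 37 °C. Reaction started with microsomes after 3-min equilibration. Stopped with ice-cold acetonitrile at 0, 2, 5, 15, 30 min, then HPLC-fluorescence of supernatant. Percent remaining vs 0 min (mean ± SD, n = 3). Half-life = 0.693/k from linear regression of Ln % remaining vs time.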

Data set [12] can be described thus: Selectivity ratio of GI50 for PHA-stimulated human PBL cells to GI50 for human CEM cells incubated for 72 hrs by MTT assay. The method, boiled down: as §3
For a further data set, the system named is Jurkat. The data set can be described thus: Growth inhibition of human Jurkat cells incubated for 72 hrs by MTT assay. The format is functional. In short, it runs like this:
as §1

Data set [13] is described as follows: Selectivity ratio of GI50 for human PBL cells to GI50 for human Jurkat cells incubated for 72 hrs by MTT assay. The method, boiled down: as §2

The source of these data is ChEMBL document CHEMBL4334446, “Evaluating the effects of fluorine on biological properties and metabolic stability of some antitubulin 3-substituted 7-phenyl-pyrroloquinolinones” (Eur J Med Chem, 2019).

As usually defined, the half-life is how long it takes for the measured level to halve. A word on the GI50: it is the concentration that inhibits growth by half. As a reminder, the IC50 is the concentration at which inhibition is half-maximal. What is called inhibition is the change of the read-out against control, counted positive when it falls. A high value points to strong suppression. Regarding `CCn1ccc2c3c(=O)cc(-c4ccccc4)[nH]c3ccc21`, the half-life at 10 µM in data set [1] was 17.3 min. Further, the GI50 in data set [2] turned out to be 4 nM; in the data set on MCF7 it was 40 nM; in the data set on HL-60 it was 0.5 nM; with HT-29 it was 32 nM; with RS4-11 it was 2 nM; in the data set with Jurkat it was 0.5 nM. Further, the RatioGI50 in data set [3], in data set [6], in data set [7], in [12] and in data set [13] was 10000 - 30000 each time. Further, the IC50 at Tubulin was 570 nM. Also, the Stability entry is “Stable” in data set [4], “Stable” in [5], “Stable” in data set [9] and “Unstable” in [11]. This molecule also had an inhibition on Tubulin (Bos taurus) of 73%. Moreover, the figures for the GI50 at 72 h in data set [8] and in data set [10] were 7600 nM and > 100000 nM, respectively.

With `CCn1ccc2c3c(=O)cc(-c4ccccc4F)[nH]c3ccc21`, in data set [1], the half-life at 10 µM amounted to 11.4 min. The GI50 in data set [2] is 1.1 nM; in the data set on MCF7, 247 nM; with HL-60 it was 0.17 nM; with HT-29, 1.1 nM; in the data set with RS4-11, 0.09 nM; in the data set on Jurkat, 0.19 nM. Also, the RatioGI50 in [3], in data set [6], in [7], in data set [12] and in [13] was 10000 - 30000 throughout. For the same molecule, the IC50 on Tubulin stood at 960 nM. Further, the Stability entry in [4] is “Stable”; in data set [5], “Stable”; in [9], “Stable”; in [11] it was “Unstable”. Moreover, the inhibition on Tubulin (Bos taurus) was 77%. Further, the GI50 at 72 h in data set [8] came to 15200 nM; in data set [10], 28000 nM.
